≈ marks a conversion by molar mass, not a printed value.
Legend:
[1] = WHO-TDR: Cytotoxicity; type: toxicity, cell-based; settings: human, MRC5 cells
Plasmodium falciparum K1 = test: WHO-TDR: Malaria; type: functional, organism-based, Homo sapiens; settings: Erythrocyte
Procedure, shortened: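 Following previously published standard procedures, with a reference drug serving as positive control, compounds were tested on the Plasmodium falciparum K1 strain inside human red blood cells. The 10,000-compound diverse set came from Life Chemicals after filtering for drug-likeness and reactive groups. Potency against the parasite appears as IC50.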

Trypanosoma cruzi = test: WHO-TDR: Chagas disease; type: functional, organism-based, Homo sapiens; settings: MRC5
Procedure, shortened: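 Each IC50 reflects antiparasitic potency against intracellular amastigotes of Trypanosoma cruzi Tulahuen CL2 beta-galactosidase strain. These were cultured in MRC-5SV2 human lung fibroblasts and exposed to a 10,000-compound diverse Life Chemicals library screened according to published standard procedures with a reference drug as positive control.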

[2] = tested on: Trypanosoma brucei brucei; test: WHO-TDR: Human African Trypanosomiasis (HAT); type: functional, organism-based; settings: Squib-427
Procedure, shortened: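 Bloodstream forms of the Trypanosoma brucei Squib 427 strain were tested in a whole-organism screen with a diverse library from Life Chemicals of 10,000 compounds. Before screening, the library was filtered for drug-likeness and for reactive groups. The assay used previously published standard procedures and included reference drugs as positive controls. Potency against the parasite is expressed as IC50.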

Leishmania infantum = test: WHO-TDR: Leishmaniasis; type: functional, organism-based, Mus musculus; settings: Macrophage
Procedure, shortened: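 Following previously published standard procedures, a whole-organism screen was run on Leishmania infantum MHOM/MA(BE)/67 amastigotes within murine peritoneal macrophages, with a reference drug as positive control. The 10,000 compounds tested formed a diverse Life Chemicals library filtered for drug-likeness and reactive groups. Potency against the parasite is reported as IC50.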

Onchocerca ochengi = test: WHO-TDR: Onchocerciasis; type: functional; set-up: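 at 12.5 µM on microfilariae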
Procedure, shortened: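 Microfilariae of Onchocerca ochengi or Onchocerca lienalis, animal pathogens standing in for the human parasite, were exposed to compounds in a whole-organism screen. The compounds came from a 10,000-compound diverse Life Chemicals library filtered for drug-likeness and reactive groups. Results are expressed as percent inhibition and IC50.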

Brugia malayi = test: WHO-TDR: Lymphatic Filariasis; type: functional; set-up: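 tested at 10 µM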
Procedure, shortened: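 In a whole-organism assay, Brugia malayi microfilariae were screened against a diverse Life Chemicals library that had been filtered for drug-likeness and reactive groups. That library comprised 10,000 compounds. Activity is expressed as percent inhibition and as IC50.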

| SMILES | IC50 [1] [µg/mL] | IC50 (Plasmodium falciparum K1) [µg/mL] | IC50 (Trypanosoma cruzi) [µg/mL] | IC50 [2] [µg/mL] | IC50 (Leishmania infantum) [µg/mL] | % Inhibition (Onchocerca ochengi) [%] | % Inhibition (Brugia malayi) [%] |
| --- | --- | --- | --- | --- | --- | --- | --- |
| CC(C)(C)c1ccc(C(=O)N2CCN(c3ccc(Nc4ccncc4)nn3)CC2)cc1 | 3.49 (≈ 8.39 µM) | 3.68 (≈ 8.84 µM) | 4.1 (≈ 9.85 µM) | 4 (≈ 9.6 µM) | 4.04 (≈ 9.71 µM) | 100 | 0 |
| CCOc1ncccc1C(=O)Nc1c(C)nc2sc(C)c(C)n2c1=O | > 10.8 | > 10.8 | > 10.8 | > 10.8 | 0.348 (≈ 0.971 µM) | 0 | 0 |
| Cc1cc(=O)[nH]c(-n2nc(-c3cccs3)cc2NC(=O)C2(c3ccc(Cl)cc3)CCCC2)n1 | 0.682 (≈ 1.42 µM) | 4.97 (≈ 10.4 µM) | 0.466 (≈ 0.971 µM) | 0.412 (≈ 0.858 µM) | 0.517 (≈ 1.08 µM) | 75 | 0 |
| CC(=O)NCCNc1ccc(Nc2cc(C)ccn2)nn1 | 6.36 (≈ 22.2 µM) | 5.28 (≈ 18.4 µM) | > 8.59 | > 8.59 | > 8.59 | 100 | 0 |
| c1ccc2c(c1)CCN(c1ncnc3[nH]ncc13)C2 | > 7.54 | > 7.54 | > 7.54 | > 7.54 | > 7.54 | 100 | 0 |
| c1ccc2c(CCNc3ncnc4[nH]ncc34)c[nH]c2c1 | > 8.35 | > 8.35 | 2.44 (≈ 8.76 µM) | > 8.35 | > 8.35 | 100 | 0 |
| COc1ccccc1CC(=O)c1ccc(O)c(CN2CCCC(C)C2)c1O (configuration not stated) | > 11.1 | 0.343 (≈ 0.928 µM) | > 11.1 | 3.63 (≈ 9.83 µM) | > 11.1 | 0 | 0 |
| CCOC(=O)N1CCN(C(=O)Nc2nc(CC(=O)Nc3ccc(F)c(F)c3)cs2)CC1 | > 13.6 | > 13.6 | > 13.6 | > 13.6 | > 13.6 | 100 | 20 |
| COc1ccccc1CCNC(=O)CCc1csc(NC(=O)c2cccs2)n1 | 5.79 (≈ 13.9 µM) | > 12.5 | 3.8 (≈ 9.15 µM) | 4.19 (≈ 10.1 µM) | 5.26 (≈ 12.7 µM) | 100 | 0 |
| COc1cc(N2CCN(C(=O)Nc3cccc(Cl)c3)CC2)nc(OC)n1 | > 11.3 | > 11.3 | > 11.3 | > 11.3 | > 11.3 | 100 | 0 |
| COc1ccc(-c2cn3c(CCC(=O)NCCc4c[nH]c5ccccc45)csc3n2)cc1 | > 13.3 | 13.3 (≈ 30 µM) | 2.66 (≈ 5.99 µM) | 0.382 (≈ 0.859 µM) | > 13.3 | 100 | 20 |
| O=C(NCCNc1ccc(Nc2cccnc2)nn1)c1cccc(C(F)(F)F)c1 | > 12.1 | 9.79 (≈ 24.3 µM) | > 12.1 | > 12.1 | > 12.1 | 100 | 0 |
| O=C(CCc1csc(NC(=O)c2ccco2)n1)NCc1c(F)cccc1F | > 11.7 | > 11.7 | > 11.7 | > 11.7 | > 11.7 | 100 | 0 |
| FC(F)Sc1ccc(Nc2ncnc3[nH]ncc23)cc1 | > 8.8 | > 8.8 | > 8.8 | > 8.8 | > 8.8 | 100 | 0 |
| COc1ccc(S(=O)(=O)Nc2cc(C)nn2C2CCS(=O)(=O)C2)cc1C (configuration not stated) | > 12 | > 12 | > 12 | > 12 | > 12 | 100 | 0 |
| O=C(CCc1csc(NC(=O)c2ccco2)n1)Nc1ccc(Cl)cc1 | > 11.3 | > 11.3 | 3.67 (≈ 9.77 µM) | > 11.3 | > 11.3 | 100 | 0 |
| COc1ccc(CC(=O)Nc2ccc(SC)nn2)cc1 | > 8.68 | > 8.68 | > 8.68 | > 8.68 | > 8.68 | 100 | 0 |
| O=S(=O)(c1ccccc1)N1CCN(c2ccc(Nc3ccncc3)nn2)CC1 | > 11.9 | > 11.9 | > 11.9 | > 11.9 | 0.385 (≈ 0.971 µM) | 0 | 0 |
| Cc1cc(NS(=O)(=O)c2c(C)noc2C)n(C2CCS(=O)(=O)C2)n1 (configuration not stated) | > 11.2 | > 11.2 | > 11.2 | > 11.2 | > 11.2 | 100 | 0 |
| COc1ccc(C)cc1S(=O)(=O)N1CCN(c2ccc(Nc3cccnc3)nn2)CC1 | 10.3 (≈ 23.4 µM) | > 13.2 | 3.89 (≈ 8.83 µM) | > 13.2 | 4.28 (≈ 9.71 µM) | 100 | 0 |
| CSc1ccccc1NC(=O)CCc1csc(NC(=O)c2cccs2)n1 | > 12.1 | > 12.1 | 5.38 (≈ 13.3 µM) | 4.15 (≈ 10.3 µM) | 12.1 (≈ 30 µM) | 100 | 0 |
| CCOC(=O)N1CCC(NC(=O)CCc2csc(NC(=O)c3ccccc3)n2)CC1 | 4.08 (≈ 9.49 µM) | 10.6 (≈ 24.6 µM) | > 12.9 | > 12.9 | > 12.9 | 100 | 0 |
| O=C(Cc1csc(SCc2ccncc2)n1)N1CCN(c2ccccc2)CC1 | > 12.3 | > 12.3 | 4.2 (≈ 10.2 µM) | > 12.3 | > 12.3 | 100 | 0 |
| COc1ccc(NC(=O)Nc2cccc(-c3csc4nc(C)cc(=O)n34)c2)cc1 | > 12.2 | > 12.2 | > 12.2 | 4.04 (≈ 9.95 µM) | 0.395 (≈ 0.972 µM) | 0 | 0 |
| O=C(Cc1csc(Nc2ccccc2)n1)NCCc1c[nH]c2ccccc12 | > 11.3 | > 11.3 | > 11.3 | > 11.3 | > 11.3 | 100 | 20 |
| Cc1cc(C)c(S(=O)(=O)N2CCN(c3ccc(Nc4ccncc4)nn3)CC2)cc1C | 1.94 (≈ 4.43 µM) | 0.473 (≈ 1.08 µM) | 0.782 (≈ 1.78 µM) | 3.61 (≈ 8.23 µM) | 4.26 (≈ 9.71 µM) | 0 | 0 |

From ChEMBL document CHEMBL2093137, “WHO-TDR NTD Screening”
